From ChEMBL document CHEMBL5653631, “A Potent and Selective ULK1 Inhibitor Suppresses Autophagy and Sensitizes Cancer Cells to Nutrient Stress” (iScience, 2018)
One block for each compound: values may come before it.

Experiments:
[1] = target: Casein kinase I isoform gamma-1 (Homo sapiens) (UniProt Q9HCP0); assay: Inhibition of human recombinant CK1g1 at 500 nM related to control ULK1
[2] = target: Tyrosine-protein kinase Blk (Homo sapiens) (UniProt P51451); assay: Inhibition of human recombinant BLK at 500 nM in presence of ATP by radiometric assay relative to control
Procedure, shortened: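 Part of a radiometric in vitro activity panel of 327 recombinant human kinases. Each kinase was tested in duplicate at one inhibitor concentration. Activity remaining was expressed as a percentage of the vehicle control, and percent inhibition was taken as 100 minus that value.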

[3] = target: Serine/threonine-protein kinase ATR (Homo sapiens) (UniProt Q13535); assay: Inhibition of human recombinant ATR at 500 nM in presence of ATP by radiometric assay relative to control
Procedure, shortened: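 Panel of 327 recombinant human kinases, each assayed in vitro by radiometric activity assay in duplicate at a single inhibitor concentration per compound, chosen with reference to its ULK1 inhibition. Activity remaining was expressed as percent of vehicle control, and percent inhibition was calculated as 100 minus percent activity remaining.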

[4] = target: T1, Serine/threonine-protein kinase Sgk3 (Homo sapiens) (UniProt Q96BR1); assay: Inhibition of human recombinant SGK3 at 500 nM in presence of ATP by radiometric assay relative to control
T1 sequence (whole entry): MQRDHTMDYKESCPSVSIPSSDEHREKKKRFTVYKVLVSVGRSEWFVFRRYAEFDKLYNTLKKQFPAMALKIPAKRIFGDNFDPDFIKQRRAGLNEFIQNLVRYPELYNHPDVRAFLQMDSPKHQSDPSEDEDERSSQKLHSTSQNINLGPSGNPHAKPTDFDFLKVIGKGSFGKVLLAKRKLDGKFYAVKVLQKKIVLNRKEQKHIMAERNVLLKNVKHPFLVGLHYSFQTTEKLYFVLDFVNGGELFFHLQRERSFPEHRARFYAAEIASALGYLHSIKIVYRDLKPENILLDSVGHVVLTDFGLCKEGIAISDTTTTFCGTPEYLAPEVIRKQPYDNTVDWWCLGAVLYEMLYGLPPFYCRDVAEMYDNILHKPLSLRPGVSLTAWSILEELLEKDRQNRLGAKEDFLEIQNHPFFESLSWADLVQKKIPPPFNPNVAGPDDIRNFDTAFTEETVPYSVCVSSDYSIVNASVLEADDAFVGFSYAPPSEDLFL

[5] = target: T2, Myotonin-protein kinase (Homo sapiens) (UniProt Q09013); assay: Inhibition of human recombinant DMPK1 at 500 nM in presence of ATP by radiometric assay relative to control
T2 sequence (whole entry): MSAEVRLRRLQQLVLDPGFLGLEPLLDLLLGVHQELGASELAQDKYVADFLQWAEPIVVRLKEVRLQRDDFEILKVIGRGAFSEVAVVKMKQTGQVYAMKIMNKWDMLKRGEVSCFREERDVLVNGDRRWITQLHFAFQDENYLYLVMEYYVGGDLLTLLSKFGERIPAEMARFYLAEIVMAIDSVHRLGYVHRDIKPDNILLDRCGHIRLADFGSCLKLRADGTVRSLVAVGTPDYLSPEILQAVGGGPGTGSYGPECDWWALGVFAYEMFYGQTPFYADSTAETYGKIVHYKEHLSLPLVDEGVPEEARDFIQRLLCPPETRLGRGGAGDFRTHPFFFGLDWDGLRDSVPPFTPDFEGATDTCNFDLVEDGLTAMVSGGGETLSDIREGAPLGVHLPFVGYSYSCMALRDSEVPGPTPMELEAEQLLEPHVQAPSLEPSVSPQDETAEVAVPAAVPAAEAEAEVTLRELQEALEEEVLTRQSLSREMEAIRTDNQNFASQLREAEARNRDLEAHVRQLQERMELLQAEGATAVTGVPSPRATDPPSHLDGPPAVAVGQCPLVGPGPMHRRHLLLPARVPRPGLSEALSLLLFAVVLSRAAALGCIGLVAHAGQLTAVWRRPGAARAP

[6] = target: Casein kinase I isoform gamma-2 (Homo sapiens) (UniProt P78368); assay: Inhibition of human recombinant CK1g2 at 500 nM in presence of ATP by radiometric assay relative to control
[7] = target: Rho-associated protein kinase 1 (Homo sapiens) (UniProt Q13464); assay: Inhibition of human recombinant ROCK1 at 40 nM related to control ULK1
[8] = target: Dual specificity tyrosine-phosphorylation-regulated kinase 1B (Homo sapiens) (UniProt Q9Y463); assay: Inhibition of human recombinant DYRK1B at 40 nM in presence of ATP by radiometric assay relative to control
[9] = target: T3, Tyrosine-protein kinase receptor TYRO3 (Homo sapiens) (UniProt Q06418); assay: Inhibition of human recombinant TYRO3 at 15 nM in presence of ATP by radiometric assay relative to control
T3 sequence (whole entry): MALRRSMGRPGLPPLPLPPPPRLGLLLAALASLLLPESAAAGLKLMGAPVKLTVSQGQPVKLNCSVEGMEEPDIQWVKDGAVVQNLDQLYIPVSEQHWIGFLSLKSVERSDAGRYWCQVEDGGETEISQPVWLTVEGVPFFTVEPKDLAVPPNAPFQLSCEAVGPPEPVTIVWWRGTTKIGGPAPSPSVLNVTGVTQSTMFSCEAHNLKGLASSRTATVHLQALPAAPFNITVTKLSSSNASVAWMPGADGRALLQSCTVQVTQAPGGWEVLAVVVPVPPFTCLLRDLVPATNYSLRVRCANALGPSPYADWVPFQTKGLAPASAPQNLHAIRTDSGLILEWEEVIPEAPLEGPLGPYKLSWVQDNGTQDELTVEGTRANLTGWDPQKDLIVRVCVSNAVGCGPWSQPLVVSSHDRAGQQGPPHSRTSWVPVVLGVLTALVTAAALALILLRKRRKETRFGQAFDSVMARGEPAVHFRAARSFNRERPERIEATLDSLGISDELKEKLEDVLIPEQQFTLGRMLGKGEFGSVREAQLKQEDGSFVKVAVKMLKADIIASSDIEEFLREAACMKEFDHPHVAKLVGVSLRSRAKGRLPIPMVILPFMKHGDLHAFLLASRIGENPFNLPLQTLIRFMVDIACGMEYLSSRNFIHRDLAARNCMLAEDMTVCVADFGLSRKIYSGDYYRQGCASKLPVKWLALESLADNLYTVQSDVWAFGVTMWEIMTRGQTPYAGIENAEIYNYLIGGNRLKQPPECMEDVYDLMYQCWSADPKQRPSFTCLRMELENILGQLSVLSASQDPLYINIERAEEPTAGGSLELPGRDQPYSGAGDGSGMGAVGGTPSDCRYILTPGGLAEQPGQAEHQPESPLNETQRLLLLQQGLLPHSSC

[10] = target: Mitogen-activated protein kinase 14 (Homo sapiens) (UniProt Q16539); assay: Inhibition of human recombinant p38alpha at 15 nM in presence of ATP by radiometric assay relative to control
[11] = target: Dual specificity mitogen-activated protein kinase kinase 2 (Homo sapiens) (UniProt P36507); assay: Inhibition of human recombinant MAP2K2 at 15 nM related to control ULK1

Sequence of Serine/threonine-protein kinase ATR (Homo sapiens) (Q13535 whole entry, looked up): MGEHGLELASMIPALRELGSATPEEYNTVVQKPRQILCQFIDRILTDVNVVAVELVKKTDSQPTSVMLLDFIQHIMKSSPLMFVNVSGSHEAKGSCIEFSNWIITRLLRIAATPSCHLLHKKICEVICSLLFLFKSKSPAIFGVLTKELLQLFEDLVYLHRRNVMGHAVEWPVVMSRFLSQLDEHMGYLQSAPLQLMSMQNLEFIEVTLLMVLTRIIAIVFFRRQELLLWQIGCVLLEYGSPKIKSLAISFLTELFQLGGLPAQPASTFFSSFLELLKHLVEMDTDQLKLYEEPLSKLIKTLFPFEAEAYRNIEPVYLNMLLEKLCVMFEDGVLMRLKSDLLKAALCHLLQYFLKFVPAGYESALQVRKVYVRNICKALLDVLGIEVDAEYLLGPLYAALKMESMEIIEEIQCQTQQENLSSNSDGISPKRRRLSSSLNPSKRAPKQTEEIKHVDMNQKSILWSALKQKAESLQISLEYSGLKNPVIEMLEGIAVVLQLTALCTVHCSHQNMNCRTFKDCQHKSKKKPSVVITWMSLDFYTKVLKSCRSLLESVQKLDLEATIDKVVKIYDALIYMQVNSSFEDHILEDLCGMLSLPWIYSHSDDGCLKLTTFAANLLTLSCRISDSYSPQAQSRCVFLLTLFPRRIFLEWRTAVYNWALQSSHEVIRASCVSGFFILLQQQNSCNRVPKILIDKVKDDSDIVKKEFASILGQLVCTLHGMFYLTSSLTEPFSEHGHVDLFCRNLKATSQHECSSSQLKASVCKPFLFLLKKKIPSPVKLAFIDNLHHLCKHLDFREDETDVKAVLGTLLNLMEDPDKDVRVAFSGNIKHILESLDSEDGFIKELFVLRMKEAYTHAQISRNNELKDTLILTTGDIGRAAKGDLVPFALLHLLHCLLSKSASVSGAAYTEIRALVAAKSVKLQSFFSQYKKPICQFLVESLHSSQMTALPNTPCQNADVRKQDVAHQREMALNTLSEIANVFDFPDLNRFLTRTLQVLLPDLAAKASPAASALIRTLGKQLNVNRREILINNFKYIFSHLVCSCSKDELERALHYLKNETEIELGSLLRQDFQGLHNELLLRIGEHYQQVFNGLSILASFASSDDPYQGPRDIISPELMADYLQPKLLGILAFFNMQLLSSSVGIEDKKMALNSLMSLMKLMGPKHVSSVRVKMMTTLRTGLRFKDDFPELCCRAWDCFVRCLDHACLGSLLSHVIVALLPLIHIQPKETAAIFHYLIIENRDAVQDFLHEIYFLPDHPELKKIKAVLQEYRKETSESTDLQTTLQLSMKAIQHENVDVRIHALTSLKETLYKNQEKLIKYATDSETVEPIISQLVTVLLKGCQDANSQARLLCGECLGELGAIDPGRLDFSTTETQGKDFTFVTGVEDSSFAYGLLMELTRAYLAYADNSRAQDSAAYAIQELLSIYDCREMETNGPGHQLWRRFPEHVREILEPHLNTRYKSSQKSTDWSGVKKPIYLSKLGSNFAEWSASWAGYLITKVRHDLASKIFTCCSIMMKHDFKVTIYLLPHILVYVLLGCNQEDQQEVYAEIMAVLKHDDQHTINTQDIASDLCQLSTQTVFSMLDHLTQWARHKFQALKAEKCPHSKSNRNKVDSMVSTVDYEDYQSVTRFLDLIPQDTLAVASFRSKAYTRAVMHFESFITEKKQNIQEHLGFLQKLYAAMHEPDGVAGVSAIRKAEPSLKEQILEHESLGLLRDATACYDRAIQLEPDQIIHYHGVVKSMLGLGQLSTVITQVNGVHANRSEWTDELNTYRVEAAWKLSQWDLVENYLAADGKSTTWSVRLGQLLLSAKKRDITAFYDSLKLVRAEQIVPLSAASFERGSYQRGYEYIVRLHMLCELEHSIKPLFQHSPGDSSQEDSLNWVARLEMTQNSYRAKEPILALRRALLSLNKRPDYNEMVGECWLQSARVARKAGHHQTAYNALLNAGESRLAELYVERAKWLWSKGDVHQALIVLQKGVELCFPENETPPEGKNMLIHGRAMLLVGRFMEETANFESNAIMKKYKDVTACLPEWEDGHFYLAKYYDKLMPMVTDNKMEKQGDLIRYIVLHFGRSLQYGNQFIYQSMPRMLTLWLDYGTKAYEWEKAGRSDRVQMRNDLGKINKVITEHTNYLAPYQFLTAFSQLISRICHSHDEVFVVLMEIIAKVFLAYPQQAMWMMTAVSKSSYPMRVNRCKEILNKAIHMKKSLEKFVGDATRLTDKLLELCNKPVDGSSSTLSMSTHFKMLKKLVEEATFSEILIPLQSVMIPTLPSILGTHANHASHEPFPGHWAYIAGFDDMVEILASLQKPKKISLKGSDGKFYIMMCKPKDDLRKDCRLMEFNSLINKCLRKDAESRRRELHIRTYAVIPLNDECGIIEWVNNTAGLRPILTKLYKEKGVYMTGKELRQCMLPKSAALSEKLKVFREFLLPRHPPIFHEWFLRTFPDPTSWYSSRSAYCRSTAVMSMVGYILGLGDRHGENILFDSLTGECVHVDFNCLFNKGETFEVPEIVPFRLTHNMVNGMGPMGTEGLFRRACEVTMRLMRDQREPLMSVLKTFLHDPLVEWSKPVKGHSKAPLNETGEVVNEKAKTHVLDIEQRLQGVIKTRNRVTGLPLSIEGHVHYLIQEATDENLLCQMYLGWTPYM
Sequence of Casein kinase I isoform gamma-1 (Homo sapiens) (Q9HCP0 whole entry, looked up, canonical isoform): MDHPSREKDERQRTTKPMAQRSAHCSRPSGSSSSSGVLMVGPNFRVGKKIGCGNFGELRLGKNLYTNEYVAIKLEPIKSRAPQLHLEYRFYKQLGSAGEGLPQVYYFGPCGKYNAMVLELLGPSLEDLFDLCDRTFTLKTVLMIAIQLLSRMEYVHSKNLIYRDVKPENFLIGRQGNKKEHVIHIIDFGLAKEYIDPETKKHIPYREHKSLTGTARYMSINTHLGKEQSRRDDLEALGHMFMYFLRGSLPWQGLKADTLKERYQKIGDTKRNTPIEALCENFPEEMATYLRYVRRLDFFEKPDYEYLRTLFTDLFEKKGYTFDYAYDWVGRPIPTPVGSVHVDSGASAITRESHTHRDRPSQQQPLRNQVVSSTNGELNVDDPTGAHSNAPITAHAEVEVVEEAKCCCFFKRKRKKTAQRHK
Sequence of Casein kinase I isoform gamma-2 (Homo sapiens) (P78368 whole entry, looked up, canonical isoform): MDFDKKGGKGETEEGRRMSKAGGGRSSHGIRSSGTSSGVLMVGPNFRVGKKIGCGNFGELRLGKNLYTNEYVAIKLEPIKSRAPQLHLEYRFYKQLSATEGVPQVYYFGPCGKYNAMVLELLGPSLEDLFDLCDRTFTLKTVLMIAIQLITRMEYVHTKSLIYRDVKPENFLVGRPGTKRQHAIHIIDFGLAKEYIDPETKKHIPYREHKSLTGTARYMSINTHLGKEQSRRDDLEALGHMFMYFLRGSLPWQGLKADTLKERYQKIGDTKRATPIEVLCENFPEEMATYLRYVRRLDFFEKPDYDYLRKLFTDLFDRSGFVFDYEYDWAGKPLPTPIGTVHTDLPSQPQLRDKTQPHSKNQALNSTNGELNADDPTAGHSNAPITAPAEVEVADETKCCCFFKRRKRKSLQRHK
Sequence of Mitogen-activated protein kinase 14 (Homo sapiens) (Q16539 whole entry): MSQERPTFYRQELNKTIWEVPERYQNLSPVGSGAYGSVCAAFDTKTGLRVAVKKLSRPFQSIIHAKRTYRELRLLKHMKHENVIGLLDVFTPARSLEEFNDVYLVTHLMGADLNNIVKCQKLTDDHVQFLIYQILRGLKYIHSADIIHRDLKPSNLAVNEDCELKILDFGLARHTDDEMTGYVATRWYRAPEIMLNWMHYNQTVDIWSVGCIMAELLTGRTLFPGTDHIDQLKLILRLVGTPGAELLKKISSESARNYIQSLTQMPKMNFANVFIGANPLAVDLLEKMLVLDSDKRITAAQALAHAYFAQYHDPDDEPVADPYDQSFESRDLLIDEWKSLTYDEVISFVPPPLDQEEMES
Sequence of Dual specificity tyrosine-phosphorylation-regulated kinase 1B (Homo sapiens) (Q9Y463 whole entry, looked up): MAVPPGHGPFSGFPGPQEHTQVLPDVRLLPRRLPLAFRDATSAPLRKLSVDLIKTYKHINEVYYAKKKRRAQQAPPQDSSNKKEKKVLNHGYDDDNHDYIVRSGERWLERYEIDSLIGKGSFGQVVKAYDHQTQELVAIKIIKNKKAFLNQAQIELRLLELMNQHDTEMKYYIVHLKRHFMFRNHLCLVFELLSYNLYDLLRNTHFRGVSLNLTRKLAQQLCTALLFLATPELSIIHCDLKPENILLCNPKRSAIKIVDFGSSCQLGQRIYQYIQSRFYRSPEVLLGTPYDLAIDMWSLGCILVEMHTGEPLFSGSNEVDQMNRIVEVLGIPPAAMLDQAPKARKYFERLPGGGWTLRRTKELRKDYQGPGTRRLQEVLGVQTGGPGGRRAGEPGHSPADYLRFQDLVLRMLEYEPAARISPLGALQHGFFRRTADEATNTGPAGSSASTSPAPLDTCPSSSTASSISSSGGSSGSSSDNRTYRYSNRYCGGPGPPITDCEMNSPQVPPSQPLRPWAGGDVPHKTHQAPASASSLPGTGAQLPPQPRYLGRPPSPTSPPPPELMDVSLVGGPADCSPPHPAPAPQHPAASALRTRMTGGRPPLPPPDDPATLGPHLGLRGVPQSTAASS
Sequence of Tyrosine-protein kinase Blk (Homo sapiens) (P51451 2-505 limits assumed): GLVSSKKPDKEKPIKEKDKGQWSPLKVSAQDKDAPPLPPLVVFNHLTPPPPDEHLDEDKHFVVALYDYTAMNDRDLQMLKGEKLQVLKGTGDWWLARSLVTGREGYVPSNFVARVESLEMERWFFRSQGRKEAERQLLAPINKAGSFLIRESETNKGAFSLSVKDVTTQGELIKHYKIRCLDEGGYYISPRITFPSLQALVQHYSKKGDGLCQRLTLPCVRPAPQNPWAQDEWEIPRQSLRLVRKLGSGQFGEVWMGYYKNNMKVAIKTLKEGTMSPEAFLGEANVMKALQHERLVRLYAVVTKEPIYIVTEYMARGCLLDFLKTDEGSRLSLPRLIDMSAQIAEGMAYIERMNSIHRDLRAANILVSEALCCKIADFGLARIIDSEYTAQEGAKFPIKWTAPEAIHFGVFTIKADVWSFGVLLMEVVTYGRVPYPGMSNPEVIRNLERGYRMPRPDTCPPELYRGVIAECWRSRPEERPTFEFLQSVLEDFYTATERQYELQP

fold change (FC) [1]: 0 | inhibition [2]: 29% | inhibition [3]: 0% | inhibition [4]: 1% | inhibition [5]: 0% | inhibition [6]: 0%
SMILES: CNC(=O)c1ccccc1Oc1nc(Nc2cc(OC)c(OC)c(OC)c2)ncc1Br

fold change (FC) [7]: 0 | inhibition [8]: 31%
SMILES: O=C(N[C@@H](C1CC1)C(F)(F)F)c1cc(-c2cnn3cc(-c4ccc(F)cc4)cnc23)cs1

inhibition [9]: 0% | inhibition [10]: 5% | fold change (FC) [11]: 0
SMILES: CC(C)[C@H](NC(=O)c1cc(-c2cnn3cc(-c4ccc(OCCN5CCCCC5)cc4)cnc23)cs1)C(F)(F)F
